How the values were obtained:
A498 = assay: Growth inhibition of human A498 cells; assay type: functional
PC-3 = assay: Growth inhibition of human PC3 cells; assay type: functional
[1] = Growth inhibition of human OVACR5 cells; assay type: functional
MDA-MB-435 = assay: Growth inhibition of human MDA-MB-435 cells; assay type: functional
[2] = Growth inhibition of human HL60(TB) cells; assay type: functional, HL-60(TB); settings: HL-60
BT-549 = assay: Growth inhibition of human BT549 cells; assay type: functional
SK-MEL-5 = assay: Growth inhibition of human SK-MEL-5 cells; assay type: functional
In short: (§1)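 Tested at the NCI in its human disease-oriented in vitro screen of 60 tumour cell lines, following the Monks et al. methods. Activity is expressed as GI50, given as log molar values.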

T47D = assay: Growth inhibition of human T47D cells; assay type: functional; in short: as §1
ACHN = assay: Growth inhibition of human ACHN cells; assay type: functional
Malme-3M = assay: Growth inhibition of human MALME-3M cells; assay type: functional
[3] = Growth inhibition of human MCF7/ADR-RES cells; assay type: functional; settings: NCI/ADR-RES
MOLT-4 = assay: Growth inhibition of human MOLT4 cells; assay type: functional
NCI-H522 = assay: Growth inhibition of human NCI-H522 cells; assay type: functional
HT-29 = assay: Growth inhibition of human HT29 cells; assay type: functional
786-0 = assay: Growth inhibition of human 786-0 cells; assay type: functional
COLO 205 = assay: Growth inhibition of human COLO205 cells; assay type: functional
SN12C = assay: Growth inhibition of human SN12C cells; assay type: functional; in short: as §1
Hs-578T = assay: Growth inhibition of human HS578T cells; assay type: functional
K562 = assay: Growth inhibition of human K562 cells; assay type: functional
SR = assay: Growth inhibition of human SR cells; assay type: functional; in short: as §1
LOX IMVI = assay: Growth inhibition of human LOX IMVI cells; assay type: functional
MCF7 = assay: Growth inhibition of human MCF7 cells; assay type: functional
SW-620 = assay: Growth inhibition of human SW620 cells; assay type: functional; in short: as §1
HOP-92 = assay: Growth inhibition of human HOP92 cells; assay type: functional
SNB-19 = assay: Growth inhibition of human SNB19 cells; assay type: functional; in short: as §1
SK-OV-3 = assay: Growth inhibition of human SK-OV-3 cells; assay type: functional; in short: as §1
NCI-H226 = assay: Growth inhibition of human NCI-H226 cells; assay type: functional
NCI-H322M = assay: Growth inhibition of human NCI-H322M cells; assay type: functional
U-251 = assay: Growth inhibition of human U251 cells; assay type: functional; in short: as §1
HOP-62 = assay: Growth inhibition of human HOP62 cells; assay type: functional
SNB-75 = assay: Growth inhibition of human SNB75 cells; assay type: functional; in short: as §1
SF-295 = assay: Growth inhibition of human SF295 cells; assay type: functional; in short: as §1
[4] = Growth inhibition of human OVACR8 cells; assay type: functional
SF-268 = assay: Growth inhibition of human SF268 cells; assay type: functional; in short: as §1
M14 = assay: Growth inhibition of human M14 cells; assay type: functional
NCI-H23 = assay: Growth inhibition of human NCI-H23 cells; assay type: functional
[5] = Growth inhibition of human […] cells; assay type: functional
[6] = Growth inhibition of human OVACR4 cells; assay type: functional
UACC-257 = assay: Growth inhibition of human UACC257 cells; assay type: functional; in short: as §1
IGROV-1 = assay: Growth inhibition of human IGROV1 cells; assay type: functional
HCT-15 = assay: Growth inhibition of human HCT15 cells; assay type: functional
[7] = Growth inhibition of human RPMI8266 cells; assay type: functional
DU-145 = assay: Growth inhibition of human DU145 cells; assay type: functional
A549 = assay: Growth inhibition of human A549 cells; assay type: functional
KM12 = assay: Growth inhibition of human KM12 cells; assay type: functional
HCC 2998 = assay: Growth inhibition of human HCC2998 cells; assay type: functional
UO-31 = assay: Growth inhibition of human UO31 cells; assay type: functional; in short: as §1
MDA-MB-231 = assay: Growth inhibition of human MDA-MB-231 cells; assay type: functional
SF-539 = assay: Growth inhibition of human SF539 cells; assay type: functional; in short: as §1
HCT-116 = assay: Growth inhibition of human HCT116 cells; assay type: functional
RXF 393 = assay: Growth inhibition of human […] cells; assay type: functional
TK-10 = assay: Growth inhibition of human TK10 cells; assay type: functional; in short: as §1
MDA-N = assay: Growth inhibition of human MDA-N cells; assay type: functional
SK-MEL-2 = assay: Growth inhibition of human SK-MEL-2 cells; assay type: functional; in short: as §1
NCI-H460 = assay: Growth inhibition of human NCI-H460 cells; assay type: functional
CCRF-CEM = assay: Growth inhibition of human CCRF-CEM cells; assay type: functional

Q: Which results are given for C=C(C)C(O)CCC1(C)C=Cc2c(c(C)cc3c2[nH]c2ccccc23)O1 (stereo not drawn)?
A: GI50 (A498): 13.5 µM; GI50 (PC-3): 6.61 µM; GI50 [1]: 2.09 µM; GI50 (MDA-MB-435): 8.32 µM; GI50 [2]: 4.27 µM; GI50 (BT-549): 12.9 µM; GI50 (SK-MEL-5): 10 µM; GI50 (T47D): 7.76 µM; GI50 (ACHN): 4.47 µM; GI50 (Malme-3M): 11.2 µM; GI50 [3]: 8.91 µM; GI50 (MOLT-4): 3.47 µM; GI50 (NCI-H522): 3.31 µM; GI50 (HT-29): 1.7 µM; LC50 (HT-29): 6.17 µM; GI50 (786-0): 3.89 µM; GI50 (COLO 205): 2.45 µM; GI50 (SN12C): 9.55 µM; GI50 (Hs-578T): 3.16 µM; GI50 (K562): 2.75 µM; GI50 (SR): 4.47 µM; GI50 (LOX IMVI): 3.09 µM; GI50 (MCF7): 12.3 µM; GI50 (SW-620): 5.13 µM; GI50 (HOP-92): 10.2 µM; GI50 (SNB-19): 11.5 µM; GI50 (SK-OV-3): 11 µM; GI50 (NCI-H226): 6.31 µM; GI50 (NCI-H322M): 7.94 µM; GI50 (U-251): 5.37 µM; GI50 (HOP-62): 2.45 µM; GI50 (SNB-75): 3.31 µM; GI50 (SF-295): 4.37 µM; GI50 [4]: 10.7 µM; GI50 (SF-268): 5.62 µM; GI50 (M14): 6.61 µM; GI50 (NCI-H23): 10.7 µM; GI50 [5]: 10.2 µM; GI50 [6]: 16.6 µM; GI50 (UACC-257): 8.13 µM; GI50 (IGROV-1): 8.32 µM; GI50 (HCT-15): 1.95 µM; GI50 [7]: 2.95 µM; GI50 (DU-145): 12.6 µM; GI50 (A549): 5.01 µM; GI50 (KM12): 2 µM; CC50 (KM12; read-out: pLC50 (the source's name) (converted)): 9.33 µM; GI50 (HCC 2998): 2.19 µM; GI50 (UO-31): 12 µM; GI50 (MDA-MB-231): 3.47 µM; GI50 (SF-539): 3.63 µM; GI50 (HCT-116): 9.77 µM; GI50 (RXF 393): 2.75 µM; GI50 (TK-10): 14.1 µM; GI50 (MDA-N): 3.55 µM; GI50 (SK-MEL-2): 2.09 µM; GI50 (NCI-H460): 2.34 µM; GI50 (CCRF-CEM): 4.17 µM

From ChEMBL document CHEMBL1142636 (2000)
